Data from ChEMBL document CHEMBL1177863, “Diorganotin(IV) derivatives of ONO tridentate Schiff base: synthesis, crystal structure, in vitro antimicrobial, anti-leishmanial and DNA binding studies” (Eur J Med Chem, 2010).
In brackets after ≈: the same amount, converted by molar mass.

Tests used:
Fusarium solani = assay: Antifungal activity against Fusarium solani ATCC 11712 at 200 ug/ml by agar tube dilution test; assay type: functional
Trichophyton longifusum = assay: Antifungal activity against Trichophyton longifusum ATCC 22397 at 200 ug/ml by agar tube dilution test; assay type: functional
Microsporum canis = assay: Antifungal activity against Microsporum canis ATCC 9865 at 200 ug/ml by agar tube dilution test; assay type: functional
Candida albicans = assay: Antifungal activity against Candida albicans ATCC 2192 at 200 ug/ml by agar tube dilution test; assay type: functional
Aspergillus flavus = assay: Antifungal activity against Aspergillus flavus ATCC 1030 at 200 ug/ml by agar tube dilution test; assay type: functional
Leishmania major = assay: Antileishmanial activity against Leishmania major MHOM/PK/88/DESTO promastigotes by alamar blue assay; assay type: functional, organism-based
Nakaseomyces glabratus = assay: Antifungal activity against Candida glabrata ATCC 90030 at 200 ug/ml by agar tube dilution test; assay type: functional
[1] = Toxicity against Artemia salina nauplii larvae; assay type: organism-based; conditions: in vivo, read-out: LD50 (the source's name)
Summary of the method: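 Brine shrimp lethality bioassay. LD50 was derived from the mortality data by Finney's probit analysis.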

Escherichia coli = assay: Antibacterial activity against Escherichia coli ATCC 11229 […] by agar well-diffusion method; assay type: functional
Summary of the method: (§1)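 Test compounds dissolved in DMSO at 1 mg mL-1 and applied in agar wells; imipenem reference at 10 mg/disc. Inhibition zone diameter was read and graded as 3-6 mm non-significant, 7-9 mm low, 10-12 mm good, and >12 mm significant.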

Salmonella enterica = assay: Antibacterial activity against Salmonella typhi ATCC 10749 at 10 mg/disk by agar well-diffusion method; assay type: functional, Salmonella enterica subsp. enterica serovar Typhi
Summary of the method: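 Agar well-diffusion assay with compounds at 1 mg mL-1 in DMSO. Imipenem served as the reference disc. The read-out is the inhibition zone diameter in mm, graded as 3-6 non-significant, 7-9 low, 10-12 good and >12 significant.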

Bacillus subtilis = assay: Antibacterial activity against Bacillus subtilis ATCC 11774 […] by agar well-diffusion method; assay type: functional; summary of the method: as §1
Shigella flexneri = assay: Antibacterial activity against Shigella flexneri ATCC 10782 […] by agar well-diffusion method; assay type: functional; summary of the method: as §1
Staphylococcus aureus = assay: Antibacterial activity against Staphylococcus aureus ATCC 25923 […] by agar well-diffusion method; assay type: functional; summary of the method: as §1
Pseudomonas aeruginosa = assay: Antibacterial activity against Pseudomonas aeruginosa ATCC 10145 […] by agar well-diffusion method; assay type: functional; summary of the method: as §1

O=CN/N=C/c1ccccc1O showed an inhibition at 200 µg/mL (Fusarium solani) of 0%, an inhibition at 200 µg/mL (Trichophyton longifusum) of 0% and an inhibition at 200 µg/mL (Microsporum canis) of 0%. It also gave an inhibition at 200 µg/mL (Candida albicans) of 0%, an inhibition at 200 µg/mL (Aspergillus flavus) of 40% and an IC50 (Leishmania major) of 24 µg/mL (≈ 146 µM). For the same compound, the inhibition at 200 µg/mL (Nakaseomyces glabratus) was 0%.

COc1cc([C@@H]2c3cc4c(cc3[C@@H](O[C@@H]3O[C@@H]5CO[C@@H](C)O[C@H]5[C@H](O)[C@H]3O)[C@H]3COC(=O)[C@H]23)OCO4)cc(OC)c1O [ETOPOSIDE] showed an LC50 [1] of 7.46 µg/mL (≈ 12.7 µM).

In the case of C[C@@H](O)[C@H]1C(=O)N2C(C(=O)O)=C(SCCNC=N)C[C@H]12 [IMIPENEM ANHYDROUS], the “diameter of the inhibition zone (DIZ)” value (Escherichia coli) is reported as 30 mm, the “diameter of the inhibition zone (DIZ)” value (Salmonella enterica) is reported as 30 mm and the “diameter of the inhibition zone (DIZ)” value (Bacillus subtilis) is reported as 37 mm. For the same compound, the “diameter of the inhibition zone (DIZ)” value (Shigella flexneri) was 36 mm, the “diameter of the inhibition zone (DIZ)” value (Staphylococcus aureus) was 26 mm and the “diameter of the inhibition zone (DIZ)” value (Pseudomonas aeruginosa) was 32 mm.
